From ChEMBL document CHEMBL1255422, “Novel FKS mutations associated with echinocandin resistance in Candida species” (Antimicrob Agents Chemother, 2010)
In brackets after ≈: the same amount, converted by molar mass. Numbered stars: 1 amine (or outer) side, 2 acyl side, 3 side chain; on linkers, the order of the positions; unused ones are H or OH. Bridge positions count the residues as written; N and C are the ends. Square brackets hold non-standard residues; d marks the D form. Peptide text beside a SMILES is read from it. * marks the point of attachment. hTyr(3S-OH,4S-OH,3'-OSO3H) = N[C@H](C(=O)O)[C@H](O)[C@@H](O)c1ccc(O)c(OS(=O)(=O)O)c1; pTerphenylCO(4''-OnC5H11) = CCCCCOc1ccc(-c2ccc(-c3ccc(C(=O)*)cc3)cc2)cc1; Orn(4R-OH,5R-OH) = O=C([C@H](C[C@@H](O)[C@@H](O)N[*:3])N[*:1])[*:2]; hTyr(3S-OH,4S-OH) = N[C@H](C(=O)O)[C@H](O)[C@@H](O)c1ccc(O)cc1; Pro(3S-OH,4S-Me) = C[C@H]1CN[C@H](C(=O)O)[C@H]1O; X1 = CCCCCOc1ccc(-c2cc(-c3ccc(C(=O)*)cc3)no2)cc1; Gln(3R-OH) = NC(=O)C[C@@H](O)[C@H](N)C(=O)O; Hyp = O=C(O)[C@@H]1C[C@@H](O)CN1

Assays:
[1] = Inhibition of Candida albicans 205 FKS1 T1933C mutant
How it was run: (§1)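 1,3-β-d-glucan synthase complexes were isolated from each strain and titrated against echinocandin to generate inhibition curves. IC50 was taken from the inhibition kinetics and given as the arithmetic mean of three repetitions.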

[2] = tested on: Candida albicans; test: Antifungal activity against Candida albicans 205 harboring FKS1 T1933C mutant gene; format: functional
How it was run: (§2)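 Whole-cell MIC testing of clinical isolates alongside reference strains. Each MIC is the geometric mean of three repetitions.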

[3] = tested on: Nakaseomyces glabratus; test: Antifungal activity against Candida glabrata CG-C3 harboring FKS2 T1987C mutant gene; format: functional; how it was run: as §2
[4] = Inhibition of Candida glabrata CG-C3 FKS2 T1987C mutant; design: species or system Nakaseomyces glabratus; how it was run: as §1
[5] = tested on: Nakaseomyces glabratus; test: Antifungal activity against Candida glabrata CG-C2 harboring FKS1 T1885C mutant gene; format: functional; how it was run: as §2
[6] = tested on: Candida albicans; test: Antifungal activity against wild type Candida albicans ATCC 90028; format: functional; how it was run: as §2
[7] = Inhibition of Candida tropicalis CT-C1 FKS1 T227C mutant; how it was run: as §1
[8] = Inhibition of Candida tropicalis ATCC 750 wild type FKS; how it was run: as §1
[9] = Inhibition of Candida albicans 177 FKS1 T1922C mutant; how it was run: as §1
[10] = tested on: Nakaseomyces glabratus; test: Antifungal activity against wild type Candida glabrata ATCC 90030; format: functional
How it was run: (§3)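 MIC by broth dilution. The reported value is the geometric mean of three repetitions. Clinical isolates were tested alongside reference strains C. glabrata ATCC 90030, C. tropicalis ATCC 750, C. albicans ATCC 90028, 205 and 177.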

[11] = Inhibition of Candida glabrata CG-C3 FKS
[12] = tested on: Candida tropicalis; test: Antifungal activity against Candida tropicalis CT-C1 harboring FKS1 T227C mutant gene; format: functional; how it was run: as §2
[13] = Inhibition of Candida albicans ATCC 90028 wild type FKS; how it was run: as §1
[14] = Inhibition of Candida glabrata CG-C2 FKS1 T1885C mutant; design: species or system Nakaseomyces glabratus; how it was run: as §1
[15] = tested on: Candida albicans; test: Antifungal activity against Candida albicans 177 harboring FKS1 T1922C mutant gene; format: functional; how it was run: as §2
[16] = Inhibition of Candida glabrata CG-C2 FKS
[17] = tested on: Candida tropicalis; test: Antifungal activity against wild type Candida tropicalis ATCC 750; format: functional; how it was run: as §2
[18] = tested on: Nakaseomyces glabratus; test: Antifungal activity against Candida glabrata clinical isolate assessed as percent isolates by broth dilution assay
[19] = tested on: Candida tropicalis; test: Antifungal activity against Candida tropicalis clinical isolate assessed as percent isolates by broth dilution assay
[20] = tested on: Nakaseomyces glabratus; test: Antifungal activity against Candida glabrata clinical isolate by broth dilution assay; format: functional; how it was run: as §3
[21] = Inhibition of Candida glabrata ATCC 90030 wild type FKS; design: species or system Nakaseomyces glabratus; how it was run: as §1
[22] = tested on: Candida tropicalis; test: Antifungal activity against Candida tropicalis clinical isolate by broth dilution assay; format: functional; how it was run: as §3
[23] = Inhibition of Candida tropicalis CT-C1 FKS

Structure (SMILES)	IC50 [1]	MIC [2]	MIC [3]	IC50 [4]	MIC [5]	MIC [6]	IC50 [7]	IC50 [8]	IC50 [9]	MIC [10]	MIC [12]	IC50 [13]	IC50 [14]	MIC [15]	MIC [17]	IC50 [21]	other results
CCCCCOc1ccc(-c2ccc(-c3ccc(C(=O)N[C@H]4C[C@@H](O)[C@@H](O)NC(=O)[C@@H]5[C@@H](O)[C@@H](C)CN5C(=O)[C@H]([C@@H](C)O)NC(=O)[C@H]([C@H](O)[C@@H](O)c5ccc(O)cc5)NC(=O)[C@@H]5C[C@@H](O)CN5C(=O)[C@H]([C@@H](C)O)NC4=O)cc3)cc2)cc1 [ANIDULAFUNGIN] ({pTerphenylCO(4''-OnC5H11)}-[Orn(4R-OH,5R-OH)]T[Hyp][hTyr(3S-OH,4S-OH)]T[Pro(3S-OH,4S-Me)]; lactam 1-C)	0.2454 mg/L (≈ 0.215 µM)	1.33 mg/L (≈ 1.17 µM)	8 mg/L (≈ 7.02 µM)	16.882 mg/L (≈ 14.8 µM)	4 mg/L (≈ 3.51 µM)	0.03 mg/L (≈ 0.0263 µM)	0.06128 mg/L (≈ 0.0537 µM)	0.00233 mg/L (≈ 0.00204 µM)	1.091 mg/L (≈ 0.957 µM)	< 0.03 mg/L	1 mg/L (≈ 0.877 µM)	0.0005 mg/L (≈ 0.000438 µM)	12.778 mg/L (≈ 11.2 µM)	0.83 mg/L (≈ 0.728 µM)	0.06 mg/L (≈ 0.0526 µM)	–	IC50 [11]: 13.29 mg/L (≈ 11.7 µM); IC50 [16]: 14.26 mg/L (≈ 12.5 µM)
CC[C@H](C)C[C@H](C)CCCCCCCCC(=O)N[C@H]1C[C@@H](O)[C@@H](NCCN)NC(=O)[C@@H]2[C@@H](O)CCN2C(=O)[C@H]([C@H](O)CCN)NC(=O)[C@H]([C@H](O)[C@@H](O)c2ccc(O)cc2)NC(=O)[C@@H]2C[C@@H](O)CN2C(=O)[C@H]([C@@H](C)O)NC1=O [CASPOFUNGIN]	0.2454 mg/L (≈ 0.224 µM)	8 mg/L (≈ 7.32 µM)	> 16 mg/L	16.882 mg/L (≈ 15.4 µM)	8 mg/L (≈ 7.32 µM)	0.12 mg/L (≈ 0.11 µM)	0.06128 mg/L (≈ 0.056 µM)	0.00233 mg/L (≈ 0.00213 µM)	1.091 mg/L (≈ 0.998 µM)	0.03 mg/L (≈ 0.0274 µM)	4 mg/L (≈ 3.66 µM)	0.0005 mg/L (≈ 0.000457 µM)	12.778 mg/L (≈ 11.7 µM)	4 mg/L (≈ 3.66 µM)	0.25 mg/L (≈ 0.229 µM)	0.00192 mg/L (≈ 0.00176 µM)	Activity [18]: 2.2%; Activity [19]: 5.8%; MIC [20]: ≥ 2 mg/L; MIC [22]: ≥ 2 mg/L
CCCCCOc1ccc(-c2cc(-c3ccc(C(=O)N[C@H]4C[C@@H](O)[C@@H](O)NC(=O)[C@@H]5[C@@H](O)[C@@H](C)CN5C(=O)[C@H]([C@H](O)CC(N)=O)NC(=O)[C@H]([C@H](O)[C@@H](O)c5ccc(O)c(OS(=O)(=O)O)c5)NC(=O)[C@@H]5C[C@@H](O)CN5C(=O)[C@H]([C@@H](C)O)NC4=O)cc3)no2)cc1 [MICAFUNGIN] (X1-[Orn(4R-OH,5R-OH)]T[Hyp][hTyr(3S-OH,4S-OH,3'-OSO3H)][Gln(3R-OH)][Pro(3S-OH,4S-Me)]; lactam 1-C)	1.088 mg/L (≈ 0.856 µM)	4 mg/L (≈ 3.15 µM)	> 16 mg/L	11.422 mg/L (≈ 8.99 µM)	2 mg/L (≈ 1.57 µM)	0.03 mg/L (≈ 0.0236 µM)	0.4059 mg/L (≈ 0.32 µM)	0.007545 mg/L (≈ 0.00594 µM)	1.435 mg/L (≈ 1.13 µM)	0.03 mg/L (≈ 0.0236 µM)	1 mg/L (≈ 0.787 µM)	0.0188 mg/L (≈ 0.0148 µM)	15.144 mg/L (≈ 11.9 µM)	1 mg/L (≈ 0.787 µM)	0.06 mg/L (≈ 0.0472 µM)	0.00071 mg/L (≈ 0.000559 µM)	IC50 [23]: 0.4014 mg/L (≈ 0.316 µM)
